Experimental data pooled from the literature.
Protocols differ between the studies behind these lines.
Target: Cytochrome P450 2D6 (CYP2D6, Homo sapiens, UniProt P10635)
Observed: enzyme activity
Action: inhibitor

Structure (SMILES) | method | species | medium | time | pH | IC50
Nc1nc(N)c2nc(C(=O)NCc3cccc(C(F)(F)F)c3)cnc2n1 | luciferase | – | – | – | – | 0.251 µM
COc1ccc2cc3[n+](cc2c1OC)CCc1cc2c(cc1-3)OCO2 | – | – | – | – | – | 0.6 µM
CC1=CC(=O)C(C(C)C)=CC1=O | fluorescence | – | – | – | pH 7.4 | 282 µM
Cc1cc2c(F)c(Oc3ncnn4cc(OC[C@@H](C)O)c(C)c34)ccc2[nH]1 | fluorescence | – | – | 15 min | – | 34.7 µM
Nc1nc(N)c2nc(C(=O)NCc3ccccc3)cnc2n1 | luciferase | – | – | – | – | 0.204 µM
C[C@@H](c1ccc2nccn2c1)n1nnc2ncc(-c3cnn(C)c3)nc21 | – | human | liver microsomes | – | pH 7.4 | 24 µM
NS(=O)(=O)NCCNc1nonc1C(=NO)Nc1ccc(F)c(Br)c1 | fluorescence | – | – | – | – | > 10 µM
COc1ccc2c(Cc3ccccc3F)c3[n+](cc2c1OC)CCc1cc2c(cc1-3)OCO2 | – | – | – | – | – | 0.2 µM
COc1ccn2c(Nc3ccccc3F)c(-c3ccncn3)nc2c1 | – | – | – | – | – | 2.3 µM
CCOC(=O)C1CCN(C(=O)c2ccc(N(CC)Cc3cnc4nc(N)nc(N)c4n3)cc2)CC1 | luciferase | – | – | – | – | 51.3 µM
Cc1ccc2nc(-c3ccccc3)c(CNc3ccc(F)cc3)n2c1 | – | – | – | – | – | 2.3 µM
Cc1cc([C@H]2C[C@H]3[C@@H](CF)SC(N)=N[C@@]3(c3ccc(F)cc3F)CO2)on1 | – | human | liver microsomes | – | pH 7.4 | > 30 µM
